Measured values gathered from unrelated publications.
Lines come from different studies, so protocols differ.
ACHE: Acetylcholinesterase (ACHE, Homo sapiens, UniProt P22303)

| Structure (SMILES) | target | observed | mode | method | tested at | measurement | value |
| --- | --- | --- | --- | --- | --- | --- | --- |
| COc1cc(/C=C/C(=O)O)ccc1OCc1cn(CC(=O)Nc2ccc(C)cc2)nn1 | ACHE | enzyme activity | inhibitor | Ellman | 40 µM | inhibition | 46% |
| C1CO1.C=O.CC(C)(C)CC(C)(C)c1ccc(O)cc1 | Mitogen-activated protein kinase 3 (MAPK3, Homo sapiens, UniProt P27361) | enzyme activity | inhibitor | ADP detection | 10 µM | inhibition | 45.2% |
| [2H]c1c([2H])c([C@]2([2H])CCCN2C(=O)C(C)(C)Oc2ccc3cn[nH]c3c2)c([2H])c([2H])c1C([2H])([2H])[2H] | Ephrin type-A receptor 2 (EPHA2, Homo sapiens, UniProt P29317) | binding |  | competition with immobilised ligand | 1 µM | remaining binding | 99% |
| CCc1ccc(N2C(=O)/C(=C3/C(=O)N(C)c4ccc(Cl)cc43)NC2=S)cc1 | ACHE | enzyme activity | inhibitor | Ellman | 5 µM | inhibition | 84% |
| CCCCC(=O)Nc1ccc(-c2ccc3ncn(CCC)c(=O)c3c2)cn1 | Serine/threonine-protein kinase PknB (pknB, Mycobacterium tuberculosis, UniProt P9WI81) | binding |  | competition with immobilised ligand | 0.5 µM | remaining binding | 100% |
| COc1cc(/C=C/C(=O)O)ccc1OCc1cn(CC(=O)Nc2ccccc2[N+](=O)[O-])nn1 | ACHE | enzyme activity | inhibitor | Ellman | 40 µM | inhibition | 22.1% |
| CC(C)CC(=O)OC[C@H]1O[C@@](C#N)(c2ccc3c(N)ncnn23)[C@H](O)[C@@H]1O | ACHE | enzyme activity | inhibitor |  | 20 µM | inhibition | 3% |
| COc1cc(/C=C/C(=O)O)ccc1OCc1cn(CC(=O)Nc2ccccc2C)nn1 | ACHE | enzyme activity | inhibitor | Ellman | 40 µM | inhibition | 30.9% |
| CN1C(=O)/C(=N\Nc2ncc(-c3cc4ccccc4oc3=O)s2)c2cc(Cl)ccc21 | ACHE | enzyme activity | inhibitor | Ellman | 1 µM | inhibition | 90% |
